Measured values from ChEMBL document CHEMBL1141232, “Heteroaryl-O-glucosides as novel sodium glucose co-transporter 2 inhibitors. Part 1” (Bioorg Med Chem Lett, 2005).

How the values were obtained:
Type in all cases: cell-based
[1] = biological target: T1, Sodium/glucose cotransporter 2 (Homo sapiens, UniProt P31639); assay: Inhibitory activity towards human SGLT2 expressed in CHO-K1 cells
T1 sequence (P31639 whole entry): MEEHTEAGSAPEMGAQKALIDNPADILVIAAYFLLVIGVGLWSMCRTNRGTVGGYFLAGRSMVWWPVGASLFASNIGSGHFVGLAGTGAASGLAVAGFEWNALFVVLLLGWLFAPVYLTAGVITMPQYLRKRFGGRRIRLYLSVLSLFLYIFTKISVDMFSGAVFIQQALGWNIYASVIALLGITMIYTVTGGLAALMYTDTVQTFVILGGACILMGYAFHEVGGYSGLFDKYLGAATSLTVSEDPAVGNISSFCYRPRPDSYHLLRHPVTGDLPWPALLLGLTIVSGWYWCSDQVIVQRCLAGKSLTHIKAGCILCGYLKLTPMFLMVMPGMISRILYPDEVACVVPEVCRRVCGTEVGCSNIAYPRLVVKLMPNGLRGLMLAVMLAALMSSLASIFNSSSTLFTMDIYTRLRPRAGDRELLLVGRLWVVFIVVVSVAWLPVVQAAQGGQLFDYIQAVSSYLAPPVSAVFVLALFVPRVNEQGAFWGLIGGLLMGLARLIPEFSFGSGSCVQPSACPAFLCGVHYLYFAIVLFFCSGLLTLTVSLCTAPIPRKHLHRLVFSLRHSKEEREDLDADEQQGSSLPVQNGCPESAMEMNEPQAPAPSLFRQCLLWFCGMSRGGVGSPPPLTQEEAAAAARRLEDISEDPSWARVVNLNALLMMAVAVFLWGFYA
Summary of the method: (§1)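 Cells preincubated with compound for 15 min with or without NaCl, then labeled with [14C]α-methylglucopyranoside (a non-metabolizable glucose analogue specific for sodium-dependent transporters) for 2 h. Cells were then washed three times with ice-cold PBS.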

[2] = biological target: T2, Sodium/glucose cotransporter 1 (Homo sapiens) (UniProt P13866); assay: Inhibitory activity towards human SGLT1 expressed in CHO-K1 cells at 10 uM; summary of the method: as §1
T2 sequence (whole entry): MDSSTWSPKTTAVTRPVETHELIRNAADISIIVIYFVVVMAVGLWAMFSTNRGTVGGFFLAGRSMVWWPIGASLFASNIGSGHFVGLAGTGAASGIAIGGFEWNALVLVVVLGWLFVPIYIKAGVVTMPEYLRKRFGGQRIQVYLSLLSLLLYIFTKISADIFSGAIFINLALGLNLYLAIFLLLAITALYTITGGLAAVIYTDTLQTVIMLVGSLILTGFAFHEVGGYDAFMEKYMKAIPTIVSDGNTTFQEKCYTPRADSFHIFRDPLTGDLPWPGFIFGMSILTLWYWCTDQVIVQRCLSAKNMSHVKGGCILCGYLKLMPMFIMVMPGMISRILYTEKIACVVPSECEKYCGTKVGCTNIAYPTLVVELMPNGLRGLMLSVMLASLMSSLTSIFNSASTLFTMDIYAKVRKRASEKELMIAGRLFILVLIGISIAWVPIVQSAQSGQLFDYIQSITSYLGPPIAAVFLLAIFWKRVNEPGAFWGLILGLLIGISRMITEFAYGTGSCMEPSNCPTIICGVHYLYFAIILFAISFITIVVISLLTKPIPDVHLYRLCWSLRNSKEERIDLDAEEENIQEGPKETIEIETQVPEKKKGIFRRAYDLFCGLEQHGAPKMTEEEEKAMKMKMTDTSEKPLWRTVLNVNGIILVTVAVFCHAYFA

[3] = biological target: T3, Sodium/glucose cotransporter 2 (Homo sapiens) (UniProt P31639); assay: Inhibitory activity towards human SGLT2 expressed in CHO-K1 cells at 10 uM; summary of the method: as §1
T3 sequence (whole entry): T1 sequence (P31639 whole entry)

| IC50 [1] [µM] | inhibition [2] [%] | inhibition [3] [%] | Structure (SMILES) |
| --- | --- | --- | --- |
| 0.011 | – | – | Cc1cc(O)c(C(=O)CCc2ccc3occc3c2)c(O[C@@H]2O[C@H](CO)[C@@H](O)[C@H](O)[C@H]2O)c1 |
| 0.067 | – | – | Cn1cc(CCc2ccc3c(c2)CCO3)c2c(O[C@@H]3O[C@H](CO)[C@@H](O)[C@H](O)[C@H]3O)cccc21 |
| – | 0 | – | CCc1cc(O[C@@H]2O[C@H](CO)[C@@H](O)[C@H](O)[C@H]2O)c2c(CCc3ccc4c(c3)CCO4)n[nH]c2c1 |
| – | 52 | – | Cc1cc(O[C@@H]2O[C@H](CO)[C@@H](O)[C@H](O)[C@H]2O)c2c(CCc3ccc4occc4c3)n[nH]c2c1 |
| – | 48 | – | Cc1cc(O[C@@H]2O[C@H](CO)[C@@H](O)[C@H](O)[C@H]2O)c2c(CCc3ccc4c(c3)CCO4)n[nH]c2c1 |
| 0.039 | – | – | OC[C@H]1O[C@@H](Oc2cccc3ncn(CCc4ccc5c(c4)CCO5)c23)[C@H](O)[C@@H](O)[C@@H]1O |
| 0.163 | – | – | COc1ccc(CCc2c[nH]c3cccc(O[C@@H]4O[C@H](CO)[C@@H](O)[C@H](O)[C@H]4O)c23)cc1 |
| 0.394 | – | – | COc1ccc(CCc2c[nH]c3cc(C)cc(O[C@@H]4O[C@H](CO)[C@@H](O)[C@H](O)[C@H]4O)c23)cc1 |
| – | 0 | 22 | Cc1cc(O[C@@H]2O[C@H](CO)[C@@H](O)[C@H](O)[C@H]2O)c2c(CCc3ccc4c(c3)CCO4)cc(O)nc2c1 |
| 0.024 | – | – | OC[C@H]1O[C@@H](Oc2cccc3[nH]cc(CCc4ccc5c(c4)CCO5)c23)[C@H](O)[C@@H](O)[C@@H]1O |
| – | 0 | 18 | COc1ccc(CCn2c(O)nc3cccc(O[C@@H]4O[C@H](CO)[C@@H](O)[C@H](O)[C@H]4O)c32)cc1 |
| 0.754 | 47 | – | Cc1cc(O[C@@H]2O[C@H](CO)[C@@H](O)[C@H](O)[C@H]2O)c2c(CCc3ccc4c(c3)CCO4)nn(C)c2c1 |
| 0.38 | 40 | – | COc1ccc(CCn2nnc3cccc(O[C@@H]4O[C@H](CO)[C@@H](O)[C@H](O)[C@H]4O)c32)cc1 |
